Active and inactive are the calls of the source. The calls are words filed in the database; no cut-off is given here.
Key:
Mus musculus [1] = assay: Lowering of arterial oxygen saturation decline in BALB/c mouse infected with influenza A virus (A/duck/Minnesota/1525/1981 (H5N1)) at 300 mg/kg/day, po qid for 5 days administered 24 hrs after infection measured on day 11 relative to carboxymethyl cellulose; assay type: functional
Mus musculus [2] = assay: Effect on survival of BALB/c mouse infected with influenza A virus (A/duck/Minnesota/1525/1981 (H5N1)) at 3 mg/kg/day, po once daily for 5 days administered 1 hr after infection relative to carboxymethyl cellulose; assay type: functional, organism-based
Mus musculus [3] = assay: Lowering of Arterial oxygen saturation decline in BALB/c mouse infected with influenza A virus (A/duck/Minnesota/1525/1981 (H5N1)) at 10 mg/kg/day, po twice daily for 5 days administered 1 hr after infection measured on day 11 relative to carboxymethyl cellulose; assay type: functional
Method in brief: (§1)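 Arterial oxygen saturation was measured by pulse oximeter, with the ear probe placed on the thigh and read after 30 s stabilization. Values were taken on day 11, 10 mice per group. Mice dead from infection were assigned 75%. Means were compared with CMC controls by t test.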

Mus musculus [4] = assay: Lowering of arterial oxygen saturation decline in BALB/c mouse infected with influenza A virus (A/duck/Minnesota/1525/1981 (H5N1)) at 300 mg/kg/day, po qid for 5 days administered 60 hrs after infection measured on day 11 relative to carboxymethyl cellulose; assay type: functional
Mus musculus [5] = assay: Lowering of arterial oxygen saturation decline in BALB/c mouse infected with influenza A virus (A/duck/Minnesota/1525/1981 (H5N1)) at 300 mg/kg/day, po once daily for 5 days administered 1 hr after infection measured on day 11 relative to carboxymethyl cellulose; assay type: functional
Mus musculus [6] = assay: Effect on survival in BALB/c mouse infected with influenza A virus (A/duck/Minnesota/1525/1981 (H5N1)) at 600 mg/kg/day, po administered 24 hrs after infection relative to carboxymethyl cellulose; assay type: functional, organism-based
Mus musculus [7] = assay: Lowering of arterial oxygen saturation decline in BALB/c mouse infected with influenza A virus (A/duck/Minnesota/1525/1981 (H5N1)) at 300 mg/kg/day, po qid for 5 days administered 48 hrs after infection measured on day 11 relative to carboxymethyl cellulose; assay type: functional
Mus musculus [8] = assay: Lowering of arterial oxygen saturation decline in BALB/c mouse infected with influenza A virus (A/duck/Minnesota/1525/1981 (H5N1)) at 300 mg/kg/day, po qid for 5 days administered 120 hrs after infection measured on day 11 relative to carboxymethyl cellulose; assay type: functional
Mus musculus [9] = assay: Effect on survival of BALB/c mouse infected with influenza A virus (A/duck/Minnesota/1525/1981 (H5N1)) at 300 mg/kg/day, po qid for 5 days administered 1 hr after infection relative to carboxymethyl cellulose; assay type: functional, organism-based
Mus musculus [10] = assay: Effect on survival in BALB/c mouse infected with influenza A virus (A/duck/Minnesota/1525/1981 (H5N1)) at 600 mg/kg/day, po administered 12 hrs after infection relative to carboxymethyl cellulose; assay type: functional, organism-based
Influenza A virus = assay: Inhibition of influenza A virus (A/duck/Minnesota/1525/1981 (H5N1)) replication in MDCK cells by virus yield reduction assay; assay type: functional
Mus musculus [11] = assay: Lowering of Arterial oxygen saturation decline in BALB/c mouse infected with influenza A virus (A/duck/Minnesota/1525/1981 (H5N1)) at 3 mg/kg/day, po twice daily for 5 days administered 1 hr after infection measured on day 11 relative to carboxymethyl cellulose; assay type: functional; method in brief: as §1
Mus musculus [12] = assay: Lowering of arterial oxygen saturation decline in BALB/c mouse infected with influenza A virus (A/duck/Minnesota/1525/1981 (H5N1)) at 300 mg/kg/day, po qid for 5 days administered 84 hrs after infection measured on day 11 relative to carboxymethyl cellulose; assay type: functional
Mus musculus [13] = assay: Effect on survival in BALB/c mouse infected with influenza A virus (A/duck/Minnesota/1525/1981 (H5N1)) at 600 mg/kg/day, po administered 4 hrs after infection relative to carboxymethyl cellulose; assay type: functional, organism-based
Mus musculus [14] = assay: Effect on survival of BALB/c mouse infected with influenza A virus (A/duck/Minnesota/1525/1981 (H5N1)) at 300 mg/kg/day, po qid for 5 days administered 84 hrs after infection relative to carboxymethyl cellulose; assay type: functional, organism-based
Mus musculus [15] = assay: Effect on survival of BALB/c mouse infected with influenza A virus (A/duck/Minnesota/1525/1981 (H5N1)) at 300 mg/kg/day, po once daily for 5 days administered 1 hr after infection relative to carboxymethyl cellulose; assay type: functional, organism-based
Mus musculus [16] = assay: Effect on survival of BALB/c mouse infected with influenza A virus (A/duck/Minnesota/1525/1981 (H5N1)) at 100 mg/kg/day, po once daily for 5 days administered 1 hr after infection relative to carboxymethyl cellulose; assay type: functional, organism-based
Mus musculus [17] = assay: Effect on survival of BALB/c mouse infected with influenza A virus (A/duck/Minnesota/1525/1981 (H5N1)) at 100 mg/kg/day, po twice daily for 5 days administered 1 hr after infection relative to carboxymethyl cellulose; assay type: functional, organism-based
Mus musculus [18] = assay: Lowering of arterial oxygen saturation decline in BALB/c mouse infected with influenza A virus (A/duck/Minnesota/1525/1981 (H5N1)) at 100 mg/kg/day, po once daily for 5 days administered 1 hr after infection measured on day 11 relative to carboxymethyl cellulose; assay type: functional
Mus musculus [19] = assay: Effect on survival in BALB/c mouse infected with influenza A virus (A/duck/Minnesota/1525/1981 (H5N1)) at 300 mg/kg/day, po administered 4 hrs after infection relative to carboxymethyl cellulose; assay type: functional, organism-based
Mus musculus [20] = assay: Effect on survival of BALB/c mouse infected with influenza A virus (A/duck/Minnesota/1525/1981 (H5N1)) at 300 mg/kg/day, po qid for 5 days administered 36 hrs after infection relative to carboxymethyl cellulose; assay type: functional, organism-based

In the case of `NC(=O)c1nc(F)cnc1O` [FAVIPIRAVIR], the Activity (Mus musculus [1]) is reported as 85.3%, the Activity (Mus musculus [2]) is reported as “inactive” and the Activity (Mus musculus [3]) is reported as 75.5%. For the same molecule, the Activity (Mus musculus [4]) was 84.6%, the Activity (Mus musculus [5]) was 82.7% and the Activity (Mus musculus [6]) was “Active”. For the same molecule, the Activity (Mus musculus [7]) was 87.1%, the Activity (Mus musculus [8]) was 76% and the Activity (Mus musculus [9]) was “Active”. For the same molecule, the Activity (Mus musculus [10]) was “Active”, the EC90 (Influenza A virus) was 2600 nM and the Activity (Mus musculus [11]) was 75%. For the same molecule, the Activity (Mus musculus [12]) was 81.7%, the Activity (Mus musculus [13]) was “Active” and the Activity (Mus musculus [14]) was “Active”. The Activity (Mus musculus [15]) was “Active”, the Activity (Mus musculus [16]) was “Active” and the Activity (Mus musculus [17]) was “Active”. For the same molecule, the Activity (Mus musculus [18]) was 80.8%, the Activity (Mus musculus [19]) was “Active” and the Activity (Mus musculus [20]) was “Active”.

Source: ChEMBL document CHEMBL1142087 (Antimicrob Agents Chemother, 2007)
